# Source: PubChem (several laboratories)
# Ecoli WT expand: blocks growth of wild type E. coli BW25113; OD600 absorbance; growth inhibition, % at 100 µM; hit rate 0.15% among 98,000;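 active = growth inhibition above about 50% at one test dose, limit read from the data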;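 note: growth measured after 20 h incubation at 37 °C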
# Mac1 fbg inh: CD11b/CD18-fibrinogen binding inhibition | hit rate 0.54% among 93,000 | inhibition, % at 10 µM | K562 CD11b/CD18 adhesion to fibrinogen, ATPlite luminescence; Mn2+ added to activate the integrin | P05107+P11215;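 active = primary inhibition of 50% or more at 10 µM, then 40% or more on retest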
# Ecoli tolC: blocks growth of E. coli BW25113 tolC mutant; OD615; growth inhibition, % at 10 µM (by protocol); hit rate 2.2% among 65,000; AID 573;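 active = growth inhibition at or above a cutoff equal to the mean over every tested compound plus 3 SD, cut at about 60% in these data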;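 note: growth measured after 20 h incubation at 37 °C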
#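 Signal: optical density read at 615 nm; Assay system: E. coli ΔtolC::kan strain BW25113; Times: 20 h incubation with compound, 37 °C; Dosing: 10 µM final, single dose.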
# CD11b adhes enh: CD11b/CD18-fibrinogen binding enhancement | K562 CD11b/CD18 adhesion to fibrinogen, ATPlite luminescence | activation, % at 10 µM | P05107+P11215 | hit rate 0.07% among 93,000;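 active = 10 µM primary screen giving 50% or more activity, confirmed by 40% or more on retest at that dose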
# Pyk2 oligo antag: Pyk2 (human) oligomerization antagonism; Q293 cells, Pyk2 FERM NanoBiT luminescence; stronger effect = lower value; AID 1347419; Q14289; z-score (the deposit names both 25 µM and 10 µM); hit rate 0.83% among 99,000;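 active = Z-score of -3 or lower, scaled per plate to the spread of control and sample wells; inactive = z-score above -3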;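 note: negative z-score means lost luminescence so less FERM oligomerization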
# Target sequence (Q14289 whole entry, looked up): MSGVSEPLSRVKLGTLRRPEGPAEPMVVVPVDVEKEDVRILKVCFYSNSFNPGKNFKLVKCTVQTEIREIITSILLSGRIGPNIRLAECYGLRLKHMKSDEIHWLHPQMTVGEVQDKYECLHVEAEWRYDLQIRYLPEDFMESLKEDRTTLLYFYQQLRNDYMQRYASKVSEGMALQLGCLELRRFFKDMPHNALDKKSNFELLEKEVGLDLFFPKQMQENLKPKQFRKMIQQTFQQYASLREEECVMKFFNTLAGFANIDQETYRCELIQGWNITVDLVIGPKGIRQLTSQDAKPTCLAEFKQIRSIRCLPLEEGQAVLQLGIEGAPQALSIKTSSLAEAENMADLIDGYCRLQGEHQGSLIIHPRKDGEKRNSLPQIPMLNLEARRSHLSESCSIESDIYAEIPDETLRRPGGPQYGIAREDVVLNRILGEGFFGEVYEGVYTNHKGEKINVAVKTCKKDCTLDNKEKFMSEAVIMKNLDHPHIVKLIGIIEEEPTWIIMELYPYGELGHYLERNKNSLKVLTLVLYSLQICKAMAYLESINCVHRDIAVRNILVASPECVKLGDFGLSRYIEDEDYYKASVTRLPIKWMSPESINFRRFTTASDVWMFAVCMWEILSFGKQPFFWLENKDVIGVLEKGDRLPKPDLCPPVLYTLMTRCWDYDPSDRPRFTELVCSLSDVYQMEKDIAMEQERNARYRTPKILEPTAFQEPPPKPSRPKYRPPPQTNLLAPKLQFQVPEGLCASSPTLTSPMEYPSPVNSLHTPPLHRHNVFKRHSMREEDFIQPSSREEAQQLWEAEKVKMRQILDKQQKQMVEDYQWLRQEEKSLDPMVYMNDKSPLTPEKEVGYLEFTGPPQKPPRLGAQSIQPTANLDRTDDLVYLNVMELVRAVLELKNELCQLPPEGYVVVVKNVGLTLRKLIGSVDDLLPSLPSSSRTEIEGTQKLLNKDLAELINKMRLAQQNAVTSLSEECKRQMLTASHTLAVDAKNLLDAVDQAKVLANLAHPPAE
# Active calls of the source: *; / = no result given. Compounds with a hit are over-represented: about 2.3% of the library has one in this group of screens.
SMILES,Ecoli WT expand,Mac1 fbg inh,Ecoli tolC,CD11b adhes enh,Pyk2 oligo antag
CC(C)(C)C(=O)Nc1nc(=S)ss1,3,66*,/,-6,-0.04
Cc1ccc(NC(=O)CS(=O)Cc2nc(-c3ccc(C)cc3)oc2C)cc1 (stereo unspecified),-14,-13,/,2,/
COc1ccc(-c2nnc3ccc(SCC(=O)N4CCN(c5ccccc5)CC4)nn23)cc1OC,/,/,2,/,/
Cc1sc(NC(=S)NC(=O)C(C)(C)C)c(C(N)=O)c1C,-9,-8,/,5,-0.37
Cc1ccc(C2(c3ccc(C)cc3)CC2C(=O)Nc2ccc([N+](=O)[O-])cc2O)cc1 (stereo unspecified),1,99,/,-10,-3.4*
O=C(c1ccco1)N1CCN(c2c(-c3ccccc3)c3cc(Cl)ccc3[nH]c2=O)CC1,-7,24,70*,-5,1.8
c1ccc(-c2nn3c(C4CCCCC4)nnc3s2)nc1,-3,0,-11,2,0.38
O=C(c1ccccc1)N(Cc1ccc2c(c1)OCO2)Cc1nc2ccccc2c(=O)[nH]1,-2,-5,-6,2,-2
COc1ccccc1N1CCN(C(=O)c2cc(-c3cccc(Cl)c3)on2)CC1,-18,2,69*,-6,-1
Cc1ccc(-c2noc(CCCc3ccccc3)n2)cc1,7,/,/,/,-0.78
Cc1cc(C)c2nc3s/c(=C/c4ccccc4)c(=O)n3c2c1,2,57*,/,-5,/
C=C(C)Cn1c(N2CCC(Cc3ccccc3)CC2)nc2c1c(=O)[nH]c(=O)n2C,-7,/,92*,/,-1.4
Cc1c(N/N=C(\C#N)C(=O)c2ccccc2)c(=O)n(-c2ccccc2)n1C,/,14,/,1,/
COc1ccc(OC)c(-c2cc(C(=O)N3CCCc4ccccc43)no2)c1,-23,8,65*,-4,-1.5
CC(Oc1ccc(Br)cc1)C(=O)N1CCc2ccccc21 (stereo unspecified),-2,/,20,/,-1.9
N#Cc1nc(-c2ccc(OCc3ccccc3)cc2)oc1NCCCn1ccnc1,5,27,100*,6,-0.71
CCOc1ccc(OCC)c(-c2c(=O)n(OCc3ccccc3Br)c3ccccc3[n+]2[O-])c1,-10,-3,/,-2,-1.4
COc1ccccc1C(=O)Nc1nnc(-c2ccc3c(c2)CCCC3)o1,-10,13,98*,6,/
Cc1cc(-c2ccco2)c(C#N)c2nc3ccccc3n12,-12,1,81*,43,-0.04
Cc1ccc(-c2csc3ncnc(SCC(=O)Nc4nnc(C)s4)c23)cc1,-5,-22,/,36,-0.32
CC(=O)Cn1c(N2CCC(Cc3ccccc3)CC2)nc2c1c(=O)[nH]c(=O)n2C,-1,-6,7,-1,0.1
CCOC(=O)c1cc2sc(C)cc2n1C(C)C(=O)OCC (stereo unspecified),6,1,62*,3,-0.19
O=c1c2ccccc2nc(SCc2cn3ccsc3n2)n1-c1ccc(F)cc1,32,-15,24,1,-3.3*
CC1CCCC(C)N1C(=O)c1cccc2c1-c1ccccc1/C2=N/O (stereo unspecified),/,/,/,/,-3.3*
O=C(COc1cc(Cl)ccc1Cl)Nc1nnc(CC(=O)N2CCOCC2)s1,-2,-8,0,1,1
SMILES,Ecoli WT expand,Mac1 fbg inh,Ecoli tolC,CD11b adhes enh,Pyk2 oligo antag
Cc1cccc(OCCCCc2c(C)n[nH]c2C)c1,15,21,100*,6,-1.4
CC(=O)Nc1ccc(Cl)cc1C(=O)O,-5,-1,-13,-1,1.1
Cc1cccc(-c2noc(CN(C(=O)CCc3ccccc3)C(C)C)n2)c1,0,2,76*,-1,-0.56
Cc1onc(-c2ccccc2)c1-c1nc2ccccc2c(=O)o1,-12,1,/,0,-0.4
CCC(C)(C)n1nnnc1C(c1cc2ccc(OC)cc2[nH]c1=O)N1CCc2ccccc2C1 (stereo unspecified),-14,1,78*,-1,-0.05
Cc1cc(C)nc(N(C#N)S(=O)(=O)c2ccccc2)n1,-5,4,-19,-2,0.21
COc1ccc(C2(O)CC3CCC(C2)N3c2cc(C)nc(-c3ccccc3)n2)cc1 (stereo unspecified),2,7,87*,-3,-2
CCOC(=O)c1cn2cccnc2n1,-12,-27,/,-6,-0.26
CC1CCN(c2nc3ccc(C(=O)N4CCN(Cc5ccc6c(c5)OCO6)CC4)cc3s2)CC1,-18,56*,/,-4,/
COc1ccc(NC(=O)N(C2CCCCC2)C(C)c2cccnc2)c(OC)c1 (stereo unspecified),-3,/,8,/,1.2
CC1(C)NC(=O)N(CCOCCOc2c(Cl)cc(Cl)cc2Cl)C1=O,-5,-2,/,-3,-0.11
COc1ccccc1-c1cc(C(=O)NCc2ccc(F)cc2)no1,-10,-1,92*,0,-1.2
Fc1ccc(-c2cc(C(F)(F)F)nc(NCC3CCCO3)n2)cc1 (stereo unspecified),0,10,100*,2,-1
Clc1ccc(OCCCc2nc(-c3cccnc3)no2)c(Cl)c1,9,16,95*,-2,-1.4
C=CCn1c(SCC(=O)NC2CCCCC2)nnc1C1CCCCC1,-3,/,/,/,0.12
CC(=O)C1=C(C)Nc2ncnn2C1c1ccccc1OCc1ccccc1 (stereo unspecified),-1,-5,23,-4,-3.1*
O=C(NC1CCCCC1)C(c1ccc2ncccc2c1)N(Cc1ccc2c(c1)OCO2)C(=O)c1cccs1 (stereo unspecified),-4,/,/,/,-3.6*
O=C(Nc1ccccc1)c1ccccc1O,32,5,10,-5,-0.57
COCCn1nnnc1C(c1ccccc1OC)N1CCN(c2ccccc2F)CC1 (stereo unspecified),-3,7,5,-1,-2.8
CCc1nnc(N2CCN(c3ncnc4c3oc3ccccc34)CC2)s1,-4,15,32,-7,-0.69
COC(=O)c1ccc(C2c3c(n[nH]c3C)C(=O)N2c2ccc(C)cc2)cc1 (stereo unspecified),4,-4,75*,3,/
CCCc1ccc(Oc2cn[nH]c2-c2ccc(O)cc2O)cc1,8,-14,100*,2,-2.6
COc1ccc2nc(NC(=O)CSc3nc(C)cc(=O)[nH]3)sc2c1,-2,8,/,3,0.65
Cn1c(CSc2nc3ccccc3s2)nc2ccccc21,-7,-18,72*,0,-0.32
CCCCOc1ccc(S(=O)(=O)N2CCCCCC2)cc1,9,36,62*,-1,-1.8
O=C1CCC(=O)N1CCC(c1ccc(F)cc1)c1ccco1 (stereo unspecified),-5,-10,-1,4,0.96
CC(C)C(c1nnnn1C1CCCC1)N1CCCc2ccccc21 (stereo unspecified),-13,/,74*,/,0.96
CN1/C(=C\C(=O)COc2ccc3c(c2)OCO3)C(C)(C)c2ccccc21,-28,36,89*,-4,0.13
Fc1ccc(Cn2ccc(-c3cnc(-c4ccccc4)s3)n2)cc1,3,56*,/,-4,-1.3
